Results on 2 compounds are retold here after ChEMBL document CHEMBL2331485, “Pyrimidoaminotropanes as potent, selective, and efficacious small molecule kinase inhibitors of the mammalian target of rapamycin (mTOR)” (J Med Chem, 2013).

pEC50, pIC50, pKi: −log10 of the molar value. Activity calls are given as the source filed them. No cut-off for these calls is given here.

In series [1] the test system is Canis familiaris. Briefly: Unbound blood clearance in iv dosed dog. In kind it is ADME, organism-based, Canis lupus familiaris. Particulars: in vivo.
A short description of series [2]: Antitumor activity against human MCF7-neo/Her2 xenografted in nude mouse at 12.5 mg/kg, qd measured after 14 days. Conditions: 336 h, read-out: TGI. In kind it is functional.
Series [3] concerns the target T1, Phosphatidylinositol 4,5-bisphosphate 3-kinase catalytic subunit delta isoform (Homo sapiens) (UniProt O00329).
T1 sequence (whole entry): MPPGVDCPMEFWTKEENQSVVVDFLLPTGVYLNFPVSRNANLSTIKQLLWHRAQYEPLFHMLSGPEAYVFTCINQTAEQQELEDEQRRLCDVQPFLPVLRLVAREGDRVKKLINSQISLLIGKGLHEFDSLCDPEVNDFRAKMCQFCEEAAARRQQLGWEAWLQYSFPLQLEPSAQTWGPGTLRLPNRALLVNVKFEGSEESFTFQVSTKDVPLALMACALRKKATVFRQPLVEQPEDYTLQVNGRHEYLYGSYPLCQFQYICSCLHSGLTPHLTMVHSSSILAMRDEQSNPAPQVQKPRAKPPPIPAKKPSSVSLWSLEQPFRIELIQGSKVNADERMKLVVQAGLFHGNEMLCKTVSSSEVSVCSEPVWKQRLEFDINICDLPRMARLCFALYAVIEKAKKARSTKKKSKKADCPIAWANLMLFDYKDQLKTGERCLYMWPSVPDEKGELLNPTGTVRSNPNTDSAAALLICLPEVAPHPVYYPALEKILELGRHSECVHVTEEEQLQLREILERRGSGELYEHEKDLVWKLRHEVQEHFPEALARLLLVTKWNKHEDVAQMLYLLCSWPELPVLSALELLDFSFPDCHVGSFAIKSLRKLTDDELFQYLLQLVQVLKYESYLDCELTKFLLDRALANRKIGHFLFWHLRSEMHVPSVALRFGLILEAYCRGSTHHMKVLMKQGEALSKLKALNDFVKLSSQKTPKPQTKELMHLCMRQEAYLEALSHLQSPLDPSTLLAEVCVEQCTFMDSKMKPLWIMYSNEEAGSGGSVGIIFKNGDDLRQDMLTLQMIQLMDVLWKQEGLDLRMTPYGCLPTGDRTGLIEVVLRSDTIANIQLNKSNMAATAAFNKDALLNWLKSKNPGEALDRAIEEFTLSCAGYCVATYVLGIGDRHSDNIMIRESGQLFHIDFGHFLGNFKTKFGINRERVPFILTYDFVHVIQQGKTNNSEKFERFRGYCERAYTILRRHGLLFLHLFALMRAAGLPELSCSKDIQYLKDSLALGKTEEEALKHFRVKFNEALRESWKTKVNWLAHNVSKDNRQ
Briefly: Inhibition of PI3Kdelta (unknown origin) at 1 uM.

The subject of series [4] is Mus musculus. Nature of the series: Inhibition of mTORC2-mediated AKT phosphorylation in human PC3 cells xenografted in NCR mouse up to 5 mg/kg, po measured at 6 hrs. In kind it is functional, organism-based. Further details: dose 5 mg/kg. Particulars: PC-3.
Series [5] relates to Mus musculus. Briefly: Inhibition of mTORC1-mediated S6RP phosphorylation in human PC3 cells xenografted in NCR mouse up to 5 mg/kg, po measured at 6 hrs. In kind it is functional, organism-based. Further details: dose 5 mg/kg. Conditions: PC-3.
The nature of series [6]: Half life in iv dosed dog. Particulars: in vivo. In kind it is ADME, organism-based, Canis lupus familiaris.
Series [7] in a line: Volume of distribution at steady state in iv dosed dog. In kind it is ADME, organism-based, Canis lupus familiaris. Conditions: in vivo, read-out: Vdss.
A short description of series [8]: Blood clearance in iv dosed dog. Particulars: whole blood. In kind it is ADME, organism-based, Canis lupus familiaris.
The nature of series [9]: Plasma protein binding in mouse at 5 uM after 4 hrs by rapid equilibrium dialysis. In kind it is ADME, cell-free. Conditions: read-out: PPB (converted).
Series [10] in a line: Plasma protein binding in human at 5 uM after 4 hrs by rapid equilibrium dialysis. In kind it is ADME, cell-free. Particulars: read-out: PPB (converted).
Series [11] in a line: Plasma protein binding in rat at 5 uM after 4 hrs by rapid equilibrium dialysis. Particulars: read-out: PPB (converted). In kind it is ADME, cell-free.
Series [12] can be described thus: Half life in mouse at 1 mg/kg, iv. In kind it is ADME, organism-based. Further details: dose 1 mg/kg, route intravenous. Conditions: in vivo. An outline of the steps: (§1)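 Mouse PK used iv dosing at 1 mg/kg as a 60% PEG solution and po dosing at 5 mg/kg as a suspension in MCT. Clearance, unbound clearance, Vss, t1/2 and oral bioavailability were derived from these doses.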

The nature of series [13]: Oral bioavailability in mouse at 5 mg/kg. Particulars: in vivo. In kind it is ADME, organism-based. In short, it runs like this: as §1
Series [14] is described as follows: Volume of distribution at steady state in mouse at 1 mg/kg, iv. In kind it is ADME, organism-based. Further details: dose 1 mg/kg, route intravenous. Particulars: in vivo, read-out: Vdss. An outline of the steps:
as §1

The nature of series [15]: Clearance in mouse at 1 mg/kg, iv. In kind it is ADME, organism-based. Also noted: dose 1 mg/kg, route intravenous. Conditions: in vivo. In short, it runs like this: as §1
Series [16] relates to Mus musculus. Nature of the series: Unbound clearance in mouse at 1 mg/kg, iv. In kind it is ADME, organism-based. Also noted: dose 1 mg/kg, route intravenous. Conditions: in vivo. An outline of the steps: as §1
The nature of series [17]: Clearance in mouse liver microsomes. In kind it is ADME, Microsome.
Series [18] can be described thus: Clearance in rat liver microsomes. In kind it is ADME, Microsome.
The nature of series [19]: Clearance in human liver microsomes. In kind it is ADME, Microsome.
The nature of series [20]: Kinetic solubility of the compound. In kind it is physicochemical.
The target of series [21] is Cytochrome P450 3A4 (Homo sapiens, UniProt P08684). Nature of the series: Time dependent inhibition of human CYP3A4 preincubated for 30 mins in presence of NADPH. In kind it is ADME. In short, it runs like this: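 TDI IC50 is the inhibitor concentration giving 50% loss of CYP3A4 activity after a 30 min pre-incubation with NADPH. It is reported as clean where no IC50 could be measured.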
Sequence of Cytochrome P450 3A4 (P08684 whole entry): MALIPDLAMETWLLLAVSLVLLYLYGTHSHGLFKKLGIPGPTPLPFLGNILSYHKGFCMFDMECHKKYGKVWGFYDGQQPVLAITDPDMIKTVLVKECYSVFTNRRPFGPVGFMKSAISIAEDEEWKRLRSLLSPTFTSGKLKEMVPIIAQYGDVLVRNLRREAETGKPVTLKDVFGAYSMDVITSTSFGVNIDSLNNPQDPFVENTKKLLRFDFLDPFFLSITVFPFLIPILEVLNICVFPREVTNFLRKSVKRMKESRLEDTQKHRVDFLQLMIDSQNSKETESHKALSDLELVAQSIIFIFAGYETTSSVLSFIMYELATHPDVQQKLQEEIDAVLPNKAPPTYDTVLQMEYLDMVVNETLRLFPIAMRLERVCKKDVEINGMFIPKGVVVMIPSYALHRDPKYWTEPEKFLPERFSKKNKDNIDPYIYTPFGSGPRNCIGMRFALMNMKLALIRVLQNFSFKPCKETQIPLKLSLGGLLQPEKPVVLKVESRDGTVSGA

Series [22] can be described thus: Cytotoxicity against human MCF7 neo/Her2 cells after 3 days by CellTiter-Glo assay. Particulars: MCF7, 72 h.
The test system of series [23] is PC-3. Nature of the series: Cytotoxicity against human PC3 cells after 4 days by CellTiter-Glo assay. Conditions: PC-3, 96 h.
Series [24] in a line: Inhibition of mTORC2 in human NCI-PC3 cells assessed as inhibition of AKT phosphorylation.
In series [25] the target is mTORC1 (Homo sapiens, UniProt P42345). Nature of the series: Inhibition of mTORC1 in human NCI-PC3 cells assessed as inhibition of p70S6K phosphorylation. In kind it is cell-based.
Series [26] concerns the target Serine/threonine-protein kinase mTOR (Homo sapiens, UniProt P42345). Nature of the series: Inhibition of human recombinant mTOR expressed in insect cells assessed as inhibition of phosphorylation of (GFP)-4-EBP1 protein after 30 mins by fluorescence resonance energy transfer assay.
The test system of series [27] is Plasma. Nature of the series: Unbound plasma concentration in NCR nude mouse xenografted with human PC3 cells at 50 to 100 mg/kg, po measured at 6 to 10 hrs. Further details: route oral. In kind it is ADME, organism-based, PC-3. Particulars: in vivo.
For series [28], the system named is Plasma. Briefly: Plasma concentration in NCR nude mouse xenografted with human PC3 cells at 50 to 100 mg/kg, po measured at 6 to 10 hrs. Also noted: route oral. In kind it is ADME, organism-based, PC-3. Conditions: in vivo.
Series [29] is filed under the species Mus musculus. Conditions: NCR, NCI-PC3, 50 to 100 mg/kg.
The species named for series [30] is Mus musculus. Particulars: NCR, NCI-PC3, 50 to 100 mg/kg. The source holds these as a separate data set.

Take `CCNC(=O)Nc1ccc(-c2nc3c(c(N4CCOC[C@@H]4C)n2)C[C@@H]2CC[C@H]3N2C2COC2)cc1`: the CL free in series [1] came out at 44 mL/min/kg; in series [16], 38 mL/min/kg. Moreover, in [2], the inhibition in vivo at 12.5 mg/kg was 57%. In series [3], this compound yielded an inhibition of 51%. The inhibition result in series [4] and in series [5] was “Active” in each case. The half-life was 3.1 h in [6] and 2 h in series [12]. For the same compound, the values for the Vd in series [7] and in series [14] were 3 L/kg and 0.53 L/kg, respectively. The clearance in series [8] was determined as 6 mL/min/kg; in [15], 4.8 mL/min/kg. Further, the fraction unbound at 4 h, 5 µM in series [9] is 0.13; in series [10], 0.15; in series [11] it was 0.24. The bioavailability in series [13] worked out at 82%. In addition, the results for the CLhep predicted in [17], in [18] and in series [19] were 51 mL/min/kg, 27 mL/min/kg and 14 mL/min/kg, respectively. In series [20], the Kinetic_solubility result is on record as “soluble”. For the same compound, the pIC50 was less than 5.00 in series [21], 8.47 in series [24] and 8.57 in series [25]. Besides, the pEC50 was 7.12 in series [22] and 7.54 in series [23]. Moreover, the pKi in [26] was 8.82.

For `CCNC(=O)Nc1ccc(-c2nc3c(c(N4CCOC[C@@H]4C)n2)[C@H]2CC[C@@H](C3)N2C)cc1`, in [27], the “Cp(f)” value was greater than 320 nM. The compound also had a concentration in series [28] greater than 1000 nM. The fraction unbound at 4 h, 5 µM in [9] is 0.32; in series [10], 0.62; in series [11], 0.73. In addition, the half-life in series [12] was 0.8 h. The bioavailability in series [13] turned out to be 114%. In addition, the Vd in series [14] came out at 4.5 L/kg. Further, in series [15], the clearance is 67 mL/min/kg. The compound further had a CL free in [16] of 207 mL/min/kg. Also, the figures for the CLhep predicted in series [17], in series [18] and in series [19] were 42 mL/min/kg, 18 mL/min/kg and 12 mL/min/kg, respectively. For the same compound, the solubility kinetic in series [20] (read-out: Kinetic_solubility) is greater than 75 µM. For the same compound, the values for the pEC50 in series [22] and in [23] were 7.01 and 6.99, respectively. For the same compound, the pIC50 in [24] was 8.41. In addition, the inhibition result in [29] and in [30] was “Active” each time.
